ChEMBL document CHEMBL3259662 (ACS Med Chem Lett, 2014)
Converted amounts (≈) assume the structure as drawn. The source made the active and inactive calls. The calls are words filed in the database; no cut-off is given here. Peptide text beside a SMILES is read from it. * marks the point of attachment. Boc = CC(C)(C)OC(=O)*; NHBn = c1ccc(CN*)cc1

Columns and labels:
[1] = tested on: SK-OV-3; experiment: Cytotoxicity against human SKOV3 cells assessed as cell viability after 48 hrs by neutral red uptake assay; format: cell-based; settings: sk-ov-3, 48 h
Procedure, shortened: (§1)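 Neutral red uptake assay in human cancer lines SK-MEL, KB, BT-549 and SK-OV-3 and in noncancerous mammalian kidney cells VERO and LLC-PK1. The highest tested concentration was 10 μg/mL.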

[2] = tested on: Cryptococcus neoformans; experiment: Antifungal activity against Cryptococcus neoformans ATCC 90113 after 70 to 74 hrs by CLSI method; format: functional, organism-based; settings: for IC50 / MIC: Cryptococcus neoformans, ATCC 90113
Procedure, shortened: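 Growth inhibition of C. neoformans per the CLSI protocol. […] MIC is the lowest test concentration with no detectable growth. MFC is the lowest concentration killing 100% of the organism.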

[3] = Selectivity index, ratio of cytotoxicity for pig LLC-PK1 cells to IC50 for Cryptococcus neoformans ATCC 90113; format: toxicity, cell-based; settings: read-out: Selectivity Index
[4] = tested on: Nakaseomyces glabratus; experiment: Antifungal activity against Candida glabrata by CLSI method; format: functional, organism-based
[5] = tested on: Vero; experiment: Cytotoxicity against African green monkey Vero cells assessed as cell viability after 48 hrs by neutral red uptake assay; format: cell-based; settings: chlorocebus sabaeus; procedure, shortened: as §1
[6] = Selectivity index, ratio of cytotoxicity for human SKOV3 cells to IC50 for Cryptococcus neoformans ATCC 90113; format: toxicity, cell-based, SK-OV-3; settings: read-out: Selectivity Index
[7] = tested on: Aspergillus fumigatus; experiment: Antifungal activity against Aspergillus fumigatus by CLSI method; format: functional, organism-based
[8] = tested on: Escherichia coli; experiment: Antibacterial activity against Escherichia coli ATCC 35218 after 16 to 20 hrs by CLSI method; format: functional, organism-based
[9] = tested on: LLC-PK1; experiment: Cytotoxicity against pig LLC-PK1 cells assessed as cell viability after 48 hrs by neutral red uptake assay; format: cell-based, Sus scrofa; settings: llc-pk1, 48 h; procedure, shortened: as §1
[10] = tested on: Candida albicans; experiment: Antifungal activity against Candida albicans by CLSI method; format: functional, organism-based
[11] = Selectivity index, ratio of cytotoxicity for human BT549 cells to IC50 for Cryptococcus neoformans ATCC 90113; format: toxicity, cell-based, BT-549; settings: read-out: Selectivity Index
[12] = Selectivity index, ratio of cytotoxicity for human KB cells to IC50 for Cryptococcus neoformans ATCC 90113; format: toxicity, cell-based; settings: read-out: Selectivity Index
[13] = tested on: Pichia kudriavzevii; experiment: Antifungal activity against Candida krusei by CLSI method; format: functional, organism-based
[14] = tested on: SK-MEL; experiment: Cytotoxicity against human SK-MEL cells assessed as cell viability after 48 hrs by neutral red uptake assay; format: cell-based; procedure, shortened: as §1
[15] = tested on: BT-549; experiment: Cytotoxicity against human BT549 cells assessed as cell viability after 48 hrs by neutral red uptake assay; format: cell-based; settings: bt-549, 48 h; procedure, shortened: as §1
[16] = tested on: KB; experiment: Cytotoxicity against human KB cells assessed as cell viability after 48 hrs by neutral red uptake assay; format: cell-based; procedure, shortened: as §1
[17] = Selectivity index, ratio of cytotoxicity for human SK-MEL cells to IC50 for Cryptococcus neoformans ATCC 90113; format: toxicity, cell-based; settings: read-out: Selectivity Index
[18] = Selectivity index, ratio of cytotoxicity for African green monkey Vero cells to IC50 for Cryptococcus neoformans ATCC 90113; format: toxicity, cell-based; settings: read-out: Selectivity Index
[19] = Retention time of the compound by reverse phase HPLC analysis; format: physicochemical
Procedure, shortened: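 Reverse-phase HPLC on a C-18 column (25 cm × 4.6 mm, 5 μM) at 1 mL/min over 40 min. The gradient ran 85−5% with A = 0.1% TFA in H2O and B = 0.1% TFA in CH3CN. Detection was at 220 nm.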

Compound	Activity [1] [µg/mL]	MFC100 [2] [µg/mL]	IC50 [2] [µg/mL]	MIC [2] [µg/mL]	selectivity ratio [3]	Activity [4]	Activity [5] [µg/mL]	selectivity ratio [6]	Activity [7]	Activity [8]	Activity [9] [µg/mL]	Activity [10]	selectivity ratio [11]	selectivity ratio [12]	Activity [13]	Activity [14] [µg/mL]	Activity [15] [µg/mL]	Activity [16] [µg/mL]	selectivity ratio [17]	selectivity ratio [18]	also measured
Cc1ccc(-c2nc(C[C@H](NC(=O)[C@@H](N)CCCNC(=N)N)C(=O)N[C@@H](CCCNC(=N)N)C(=O)NCc3ccccc3)c[nH]2)cc1	> 10	10 (≈ 15.5 µM)	0.35 (≈ 0.541 µM)	0.63 (≈ 0.974 µM)	> 28.6	inactive	> 10	> 28.6	inactive	inactive	> 10	inactive	> 28.6	> 28.6	inactive	> 10	> 10	> 10	> 28.6	> 28.6	
CC(C)(C)OC(=O)N[C@@H](CCCNC(=N)N)C(=O)N[C@@H](Cc1c[nH]c(-c2ccccc2)n1)C(=O)N[C@@H](CCCNC(=N)N)C(=O)NCc1ccccc1	> 10	1.25 (≈ 1.71 µM)	0.67 (≈ 0.914 µM)	1.25 (≈ 1.71 µM)	> 14.9	inactive	> 10	> 14.9	inactive	inactive	> 10	inactive	> 14.9	> 14.9	inactive	> 10	> 10	> 10	> 14.9	> 14.9	Retention_time [19]: 17.63 min
COC(=O)[C@H](CCCNC(=N)N)NC(=O)[C@H](Cc1c[nH]c(-c2ccc(C(C)(C)C)cc2)n1)NC(=O)[C@@H](N)CCCNC(=N)N	> 10	1.25 (≈ 2.04 µM)	0.61 (≈ 0.994 µM)	1.25 (≈ 2.04 µM)	> 16.3	inactive	> 10	> 16.3	inactive	inactive	> 10	inactive	> 16.3	> 16.3	inactive	> 10	> 10	> 10	> 16.3	> 16.3	
CC(C)(C)OC(=O)N[C@@H](CCCNC(=N)N)C(=O)N[C@@H](Cc1c[nH]cn1)C(=O)N[C@@H](CCCNC(=N)N)C(=O)NCc1ccccc1 (Boc-Arg-His-Arg-NHBn)	> 10	10 (≈ 15.2 µM)	5.35 (≈ 8.15 µM)	10 (≈ 15.2 µM)	> 1.8	inactive	> 10	> 1.8	inactive	inactive	> 10	inactive	> 1.8	> 1.8	inactive	> 10	> 10	> 10	> 1.8	> 1.8	Retention_time [19]: 16.41 min
COC(=O)[C@H](CCCNC(=N)N)NC(=O)[C@H](Cc1c[nH]c(-c2ccc(C(C)(C)C)cc2)n1)NC(=O)[C@H](CCCNC(=N)N)NC(=O)OC(C)(C)C	> 10	1.25 (≈ 1.75 µM)	0.71 (≈ 0.995 µM)	1.25 (≈ 1.75 µM)	> 14.1	inactive	> 10	> 14.1	inactive	inactive	> 10	inactive	> 14.1	> 14.1	inactive	> 10	> 10	> 10	> 14.1	> 14.1	Retention_time [19]: 20.91 min
COc1ccc(-c2nc(C[C@H](NC(=O)[C@H](CCCNC(=N)N)NC(=O)OC(C)(C)C)C(=O)N[C@@H](CCCNC(=N)N)C(=O)NCc3ccccc3)c[nH]2)cc1	> 10	5 (≈ 6.55 µM)	0.68 (≈ 0.891 µM)	2.5 (≈ 3.28 µM)	> 14.7	inactive	> 10	> 14.7	inactive	inactive	> 10	inactive	> 14.7	> 14.7	inactive	> 10	> 10	> 10	> 14.7	> 14.7	Retention_time [19]: 18.93 min
N=C(N)NCCC[C@H](NC(=O)[C@H](Cc1c[nH]c(-c2ccccc2)n1)NC(=O)[C@@H](N)CCCNC(=N)N)C(=O)NCc1ccccc1	> 10	1.25 (≈ 1.98 µM)	0.73 (≈ 1.15 µM)	1.25 (≈ 1.98 µM)	> 13.7	inactive	> 10	> 13.7	inactive	inactive	> 10	inactive	> 13.7	> 13.7	inactive	> 10	> 10	> 10	> 13.7	> 13.7	
COC(=O)[C@H](CCCNC(=N)N)NC(=O)[C@H](Cc1c[nH]c(-c2ccc(-c3ccccc3)cc2)n1)NC(=O)[C@@H](N)CCCNC(=N)N	> 10	1.25 (≈ 1.97 µM)	0.59 (≈ 0.931 µM)	1.25 (≈ 1.97 µM)	> 16.9	inactive	> 10	> 16.9	inactive	inactive	> 10	inactive	> 16.9	> 16.9	inactive	> 10	> 10	> 10	> 16.9	> 16.9	
C[C@@H]1[C@H](O)[C@@H](C)/C=C/C=C/C=C/C=C/C=C/C=C/C=C/[C@H](O[C@@H]2O[C@H](C)[C@@H](O)[C@H](N)[C@@H]2O)C[C@@H]2O[C@](O)(C[C@@H](O)C[C@@H](O)[C@H](O)CC[C@@H](O)C[C@@H](O)CC(=O)O[C@H]1C)C[C@H](O)[C@H]2C(=O)O [AMPHOTERICIN B]		1.25 (≈ 1.35 µM)		1.25 (≈ 1.35 µM)																	
COC(=O)[C@H](CCCNC(=N)N)NC(=O)[C@H](Cc1c[nH]c(-c2ccc(OC)cc2)n1)NC(=O)[C@H](CCCNC(=N)N)NC(=O)OC(C)(C)C	> 10	5 (≈ 7.27 µM)	4.06 (≈ 5.9 µM)	5 (≈ 7.27 µM)	> 2.5	inactive	> 10	> 2.5	inactive	inactive	> 10	inactive	> 2.5	> 2.5	inactive	> 10	> 10	> 10	> 2.5	> 2.5	Retention_time [19]: 13.59 min
COC(=O)[C@H](CCCNC(=N)N)NC(=O)[C@H](Cc1c[nH]c(-c2ccc(OC)cc2)n1)NC(=O)[C@@H](N)CCCNC(=N)N	> 10	5 (≈ 8.51 µM)	3.93 (≈ 6.69 µM)	5 (≈ 8.51 µM)	> 2.5	inactive	> 10	> 2.5	inactive	inactive	> 10	inactive	> 2.5	> 2.5	inactive	> 10	> 10	> 10	> 2.5	> 2.5	
